Tests used:
U2OS = assay: Multiplex assay against U2OS; assay type: toxicity, cell-based; conditions: human
In short: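 Compound was added to live cells that had been stained at seeding with Hoechst33342, BioTracker Green Microtubule Cytoskeleton Dye, MitoTracker Red and Annexin V Alexa Fluor 680, and imaging followed on a CQ1 microscope at 37°C and 5% CO2. CellPathfinder machine-learning gating divided cells into Hoechst high-intensity objects or normal cells, normal cells into healthy, pyknosed or fragmented nuclei, and pyknosed cells into mitotic or apoptotic. Tubulin, mitochondrial-mass and membrane-permeability phenotypes are per cents of healthy-nucleus cells.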

Fibroblast = assay: Incucyte cell viability with human fibroblast; assay type: toxicity, cell-based; conditions: 10 µM, compound concentration 10 uM; note: filed as whole numbers so only -1 and 0 and 1 occur
[1] = 12 h, 1 µM, compound concentration 1 uM, replicate 1
[2] = 12 h, 1 µM, compound concentration 1 uM, replicate 2
[3] = 12 h, 10 µM, compound concentration 10 uM, replicate 1
[4] = 12 h, 10 µM, compound concentration 10 uM, replicate 2
[5] = 24 h, 1 µM, compound concentration 1 uM, replicate 1
[6] = 24 h, 1 µM, compound concentration 1 uM, replicate 2
[7] = 24 h, 10 µM, compound concentration 10 uM, replicate 1
[8] = 24 h, 10 µM, compound concentration 10 uM, replicate 2
[9] = 48 h, 1 µM, compound concentration 1 uM, replicate 1
[10] = 48 h, 1 µM, compound concentration 1 uM, replicate 2
[11] = 48 h, 10 µM, compound concentration 10 uM, replicate 1
[12] = 48 h, 10 µM, compound concentration 10 uM, replicate 2

CC(/C=C1\SC(=S)N(CCCC(=O)Nc2ccc(C(=O)O)c(O)c2)C1=O)=C\c1ccccc1
Population Apoptotic (%) (U2OS; [1]): 53% | Population Fragmented Nuclei (%) (U2OS; [1]): 8% | Population Healthy Nuclei (%) (U2OS; [1]): 77% | Population Hoechst High Intensity Objects (%) (U2OS; [1]): 3% | Population Membrane Permeable-Phenotype (%) (U2OS; [1]): 7% | Population Mitochondria Different-Phenotype (%) (U2OS; [1]): 5% | Population Mitotic Cells (%) (U2OS; [1]): 46% | Population Normal (%) (U2OS; [1]): 96% | Population Pyknosed Nuclei (%) (U2OS; [1]): 13% | Population Tubulin-Different-Phenotype (%) (U2OS; [1]): 13% | Total Cell Count (U2OS; [1]): 154 | Population Apoptotic (%) (U2OS; [2]): 33% | Population Fragmented Nuclei (%) (U2OS; [2]): 10% | Population Healthy Nuclei (%) (U2OS; [2]): 81% | Population Hoechst High Intensity Objects (%) (U2OS; [2]): 6% | Population Mitochondria Different-Phenotype (%) (U2OS; [2]): 7% | Population Mitotic Cells (%) (U2OS; [2]): 66% | Population Normal (%) (U2OS; [2]): 93% | Population Pyknosed Nuclei (%) (U2OS; [2]): 7% | Population Tubulin-Different-Phenotype (%) (U2OS; [2]): 7% | Total Cell Count (U2OS; [2]): 65 | Population Apoptotic (%) (U2OS; [3]): 42% | Population Fragmented Nuclei (%) (U2OS; [3]): 7% | Population Healthy Nuclei (%) (U2OS; [3]): 86% | Population Hoechst High Intensity Objects (%) (U2OS; [3]): 9% | Population Membrane Permeable-Phenotype (%) (U2OS; [3]): 9% | Population Mitochondria Different-Phenotype (%) (U2OS; [3]): 5% | Population Mitotic Cells (%) (U2OS; [3]): 57% | Population Normal (%) (U2OS; [3]): 90% | Population Pyknosed Nuclei (%) (U2OS; [3]): 5% | Population Tubulin-Different-Phenotype (%) (U2OS; [3]): 8% | Total Cell Count (U2OS; [3]): 117 | Population Apoptotic (%) (U2OS; [4]): 44% | Population Fragmented Nuclei (%) (U2OS; [4]): 17% | Population Healthy Nuclei (%) (U2OS; [4]): 72% | Population Hoechst High Intensity Objects (%) (U2OS; [4]): 7% | Population Membrane Permeable-Phenotype (%) (U2OS; [4]): 6% | Population Mitochondria Different-Phenotype (%) (U2OS; [4]): 6% | Population Mitotic Cells (%) (U2OS; [4]): 55% | Population Normal (%) (U2OS; [4]): 92% | Population Pyknosed Nuclei (%) (U2OS; [4]): 10% | Population Tubulin-Different-Phenotype (%) (U2OS; [4]): 9% | Total Cell Count (U2OS; [4]): 88 | Population Apoptotic (%) (U2OS; [5]): 53% | Population Fragmented Nuclei (%) (U2OS; [5]): 6% | Population Healthy Nuclei (%) (U2OS; [5]): 83% | Population Hoechst High Intensity Objects (%) (U2OS; [5]): 4% | Population Membrane Permeable-Phenotype (%) (U2OS; [5]): 5% | Population Mitochondria Different-Phenotype (%) (U2OS; [5]): 9% | Population Mitotic Cells (%) (U2OS; [5]): 46% | Population Normal (%) (U2OS; [5]): 95% | Population Pyknosed Nuclei (%) (U2OS; [5]): 10% | Population Tubulin-Different-Phenotype (%) (U2OS; [5]): 5% | Total Cell Count (U2OS; [5]): 151 | Population Apoptotic (%) (U2OS; [6]): 54% | Population Fragmented Nuclei (%) (U2OS; [6]): 12% | Population Healthy Nuclei (%) (U2OS; [6]): 76% | Population Hoechst High Intensity Objects (%) (U2OS; [6]): 6% | Population Membrane Permeable-Phenotype (%) (U2OS; [6]): 4% | Population Mitochondria Different-Phenotype (%) (U2OS; [6]): 10% | Population Mitotic Cells (%) (U2OS; [6]): 45% | Population Normal (%) (U2OS; [6]): 93% | Population Tubulin-Different-Phenotype (%) (U2OS; [6]): 12% | Total Cell Count (U2OS; [6]): 64 | Population Apoptotic (%) (U2OS; [7]): 36% | Population Fragmented Nuclei (%) (U2OS; [7]): 11% | Population Healthy Nuclei (%) (U2OS; [7]): 81% | Population Hoechst High Intensity Objects (%) (U2OS; [7]): 5% | Population Membrane Permeable-Phenotype (%) (U2OS; [7]): 5% | Population Mitochondria Different-Phenotype (%) (U2OS; [7]): 8% | Population Mitotic Cells (%) (U2OS; [7]): 63% | Population Normal (%) (U2OS; [7]): 94% | Population Pyknosed Nuclei (%) (U2OS; [7]): 6% | Population Tubulin-Different-Phenotype (%) (U2OS; [7]): 6% | Total Cell Count (U2OS; [7]): 151 | Population Apoptotic (%) (U2OS; [8]): 44% | Population Fragmented Nuclei (%) (U2OS; [8]): 9% | Population Healthy Nuclei (%) (U2OS; [8]): 83% | Population Hoechst High Intensity Objects (%) (U2OS; [8]): 4% | Population Mitochondria Different-Phenotype (%) (U2OS; [8]): 14% | Population Mitotic Cells (%) (U2OS; [8]): 55% | Population Normal (%) (U2OS; [8]): 95% | Population Pyknosed Nuclei (%) (U2OS; [8]): 7% | Population Tubulin-Different-Phenotype (%) (U2OS; [8]): 14% | Total Cell Count (U2OS; [8]): 115 | Population Apoptotic (%) (U2OS; [9]): 61% | Population Fragmented Nuclei (%) (U2OS; [9]): 2% | Population Healthy Nuclei (%) (U2OS; [9]): 92% | Population Hoechst High Intensity Objects (%) (U2OS; [9]): 1% | Population Membrane Permeable-Phenotype (%) (U2OS; [9]): 1% | Population Mitochondria Different-Phenotype (%) (U2OS; [9]): 9% | Population Mitotic Cells (%) (U2OS; [9]): 38% | Population Normal (%) (U2OS; [9]): 98% | Population Pyknosed Nuclei (%) (U2OS; [9]): 5% | Population Tubulin-Different-Phenotype (%) (U2OS; [9]): 10% | Total Cell Count (U2OS; [9]): 142 | Population Apoptotic (%) (U2OS; [10]): 50% | Population Fragmented Nuclei (%) (U2OS; [10]): 7% | Population Healthy Nuclei (%) (U2OS; [10]): 84% | Population Hoechst High Intensity Objects (%) (U2OS; [10]): 4% | Population Membrane Permeable-Phenotype (%) (U2OS; [10]): 10% | Population Mitochondria Different-Phenotype (%) (U2OS; [10]): 14% | Population Mitotic Cells (%) (U2OS; [10]): 50% | Population Normal (%) (U2OS; [10]): 95% | Population Pyknosed Nuclei (%) (U2OS; [10]): 8% | Population Tubulin-Different-Phenotype (%) (U2OS; [10]): 14% | Total Cell Count (U2OS; [10]): 60 | Population Apoptotic (%) (U2OS; [11]): 31% | Population Fragmented Nuclei (%) (U2OS; [11]): 5% | Population Healthy Nuclei (%) (U2OS; [11]): 87% | Population Hoechst High Intensity Objects (%) (U2OS; [11]): 2% | Population Membrane Permeable-Phenotype (%) (U2OS; [11]): 2% | Population Mitochondria Different-Phenotype (%) (U2OS; [11]): 11% | Population Mitotic Cells (%) (U2OS; [11]): 68% | Population Normal (%) (U2OS; [11]): 97% | Population Pyknosed Nuclei (%) (U2OS; [11]): 7% | Population Tubulin-Different-Phenotype (%) (U2OS; [11]): 11% | Total Cell Count (U2OS; [11]): 241 | Population Apoptotic (%) (U2OS; [12]): 16% | Population Fragmented Nuclei (%) (U2OS; [12]): 4% | Population Healthy Nuclei (%) (U2OS; [12]): 92% | Population Hoechst High Intensity Objects (%) (U2OS; [12]): 0% | Population Membrane Permeable-Phenotype (%) (U2OS; [12]): 1% | Population Mitochondria Different-Phenotype (%) (U2OS; [12]): 17% | Population Mitotic Cells (%) (U2OS; [12]): 83% | Population Normal (%) (U2OS; [12]): 99% | Population Pyknosed Nuclei (%) (U2OS; [12]): 2% | Population Tubulin-Different-Phenotype (%) (U2OS; [12]): 19% | Total Cell Count (U2OS; [12]): 147 | Growth Rate (Fibroblast; 0 h, replicate number 1, timepoint 0 hours): 0 | Growth Rate (Fibroblast; 6 h, replicate number 2, timepoint 6 hours): 0 | Growth Rate (Fibroblast; 12 h, replicate number 2, timepoint 12 hours): 0 | Growth Rate (Fibroblast; 18 h, replicate number 1, timepoint 18 hours): 1 | Growth Rate (Fibroblast; 18 h, replicate number 2, timepoint 18 hours): 0 | Growth Rate (Fibroblast; 24 h, replicate number 1, timepoint 24 hours): 1 | Growth Rate (Fibroblast; 24 h, replicate number 2, timepoint 24 hours): 0

From ChEMBL document CHEMBL4689842, “EUbOPEN Chemogenomics Library wave 1” (2021)
